Measured values from PMC4449380 (Advances in Therapy, 2015).
Like-named read-outs stand apart in the source and are kept apart here.

Assays:
[1] = type: in vivo, healthy Japanese males
How it was run: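 Open-label add-on study in 12 males: luseogliflozin 5 mg Day 1, pioglitazone 30 mg Days 2–7, both Day 8, dosed before breakfast. Blood was drawn pre-dose and 0.25–24 h on Days 1, 7 and 8. LC–MS/MS measured luseogliflozin (0.05–100 ng/mL) and pioglitazone with M-III/M-IV (10–2000 ng/mL). […] GMR with 90% CI was by ANOVA with treatment fixed and subject random.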

[2] = Safety assessments; type: in vivo, healthy Japanese males
How it was run: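 Safety was monitored across six single-site studies of 12 healthy males aged 20–39 years, hospitalized during dosing. Adverse events were recorded by nature and frequency, including changes in laboratory values, vital signs and 12-lead ECG. Investigators judged hypoglycemia from symptoms or blood glucose.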

[3] = system: CYP2A6; conditions: in vitro; ref Taisho Pharmaceutical Co., Ltd., data on file; cited from earlier work
[4] = system: CYP2B6; conditions: in vitro; ref Taisho Pharmaceutical Co., Ltd., data on file; cited from earlier work
[5] = system: breast cancer resistance protein; conditions: in vitro; ref Taisho Pharmaceutical Co., Ltd., data on file; cited from earlier work
[6] = system: CYP3A4; conditions: in vitro; ref Taisho Pharmaceutical Co., Ltd., data on file; cited from earlier work
[7] = system: OATP1B1; conditions: in vitro; ref Taisho Pharmaceutical Co., Ltd., data on file; cited from earlier work
[8] = system: CYP1A2; conditions: in vitro; ref Taisho Pharmaceutical Co., Ltd., data on file; cited from earlier work
[9] = system: CYP2C9; conditions: in vitro; ref Taisho Pharmaceutical Co., Ltd., data on file; cited from earlier work
[10] = ref Taisho Pharmaceutical Co., Ltd., data on file; cited from earlier work
[11] = 24-h cumulative urinary glucose excretion; type: in vivo, healthy Japanese males; conditions: luseogliflozin in combination with an OAD
How it was run: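 Healthy males, 12 per study. Pooled urine was collected for 24 h pre-dose and 0–24 h post-dose, and urine glucose was measured. Glimepiride arm: randomized three-way crossover of single doses (luseogliflozin 5 mg, glimepiride 1 mg, or both) before breakfast, with ≥7-day washout. Metformin arm: same design with 250 mg under fasting. Voglibose arm: add-on design, urine collected Days 1, 7 and 8.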

[12] = type: in vivo, healthy Japanese males; conditions: co-administered with miglitol
How it was run: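 Randomized open-label crossover in 12 males using six sequences with ≥7-day washout. Single oral doses of luseogliflozin 5 mg, miglitol 50 mg, or both were given before breakfast while hospitalized. Venous blood was drawn pre-dose and 0.25–24 h post-dose. Plasma luseogliflozin was measured by LC–MS/MS (0.05–100 ng/mL). Cmax was derived non-compartmentally. GMR with 90% CI, combination vs alone, used ANOVA with treatment, sequence and timing fixed and subject random.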

[13] = system: organic cation transporter 2; conditions: in vitro; ref Taisho Pharmaceutical Co., Ltd., data on file; cited from earlier work
[14] = system: OAT1; conditions: in vitro; ref Taisho Pharmaceutical Co., Ltd., data on file; cited from earlier work
[15] = system: OAT3; conditions: in vitro; ref Taisho Pharmaceutical Co., Ltd., data on file; cited from earlier work
[16] = system: P-glycoprotein; conditions: in vitro; ref Taisho Pharmaceutical Co., Ltd., data on file; cited from earlier work
[17] = cited from earlier work
[18] = system: CYP2D6; conditions: in vitro; ref Taisho Pharmaceutical Co., Ltd., data on file; cited from earlier work
[19] = system: CYP2C8; conditions: in vitro; ref Taisho Pharmaceutical Co., Ltd., data on file; cited from earlier work
[20] = system: CYP2E1; conditions: in vitro; ref Taisho Pharmaceutical Co., Ltd., data on file; cited from earlier work

SMILES: CCc1ccc(CCOc2ccc(CC3SC(=O)NC3=O)cc2)nc1 (racemic) [Pioglitazone, (±)-5(-)[p(-)[2-(5-ethyl-2-pyridyl)ethoxy]benzyl]-2,4-thiazolidinedione, reference compound]
- decrease in C max and AUC0–24h of pioglitazone ([1]; co-administration with luseogliflozin): about 10%

SMILES: CCOc1ccc(Cc2cc([C@@H]3S[C@H](CO)[C@@H](O)[C@H](O)[C@H]3O)c(OC)cc2C)cc1 [Luseogliflozin, (1S)-1,5-Anhydro-1-[5-(4-ethoxybenzyl)-2-methoxy-4-methylphenyl]-1-thio-D-glucitol]
- serious adverse events or adverse events requiring treatment discontinuation ([2]; all six studies, luseogliflozin alone or with OADs): no serious adverse events
- changes in laboratory tests, vital signs, or electrocardiography ([2]; all studies): no clinically relevant changes
- hypoglycemia ([2]; any of the studies): no episodes of hypoglycemia
- adverse events ([2]; luseogliflozin administered alone or in combination with the other OADs): no adverse events
- adverse events ([2]; luseogliflozin in combination with glimepiride, mild in severity): One adverse event (white blood cell urine positive) occurred in one subject
- adverse events ([2]; luseogliflozin in combination with metformin (nausea; nausea and headache), mild in severity): three events occurred in two subjects
- IC50 [3]: > 100 µM
- IC50 [4]: > 100 µM
- IC50 [5]: > 100 µM
- IC50 [6]: > 100 µM
- IC50 [7]: > 100 µM
- IC50 [8]: > 100 µM
- IC50 [9]: > 100 µM
- enzymes involved in the metabolism [10]: cytochrome P450 (CYP) isoforms 3A4/5, 4A11, 4F2, and 4F3B, and UDP-glucuronosyltransferase 1A1
- UGE compared with luseogliflozin alone [11]: slightly reduced
- change in C max of luseogliflozin [12]: about 15%
- IC50 [13]: > 100 µM
- IC50 [14]: > 100 µM
- IC50 [15]: > 100 µM
- IC50 [16]: > 100 µM
- incidence of hypoglycemia ([17]; in combination with a sulfonylurea, over 52 weeks): 10.7%
- hemoglobin A1c and fasting plasma glucose ([17]; in combination with other classes of OADs for 52 weeks): significantly reduced
- rate of adverse drug reactions ([17]; in combination with other classes of OADs, 52 weeks): 12.4–25.4%
- incidence of hypoglycemia ([17]; in combination with other classes of OADs): 0.9–3.4%
- change in C max of luseogliflozin ([1]; co-administered with pioglitazone): about 15%
- IC50 [18]: > 100 µM
- IC50 [19]: > 100 µM
- IC50 [20]: > 100 µM
